Experimental data: ChEMBL document CHEMBL4715738, “In Vitro Antibacterial Activity of Curcumin-Polymyxin B Combinations against Multidrug-Resistant Bacteria Associated with Traumatic Wound Infections” (J Nat Prod, 2016)
Active and inactive are the calls of the source.

Assays:
[1] = system: Stenotrophomonas maltophilia; assay: Synergistic antibacterial activity against Stenotrophomonas maltophilia NCTC 10258 assessed as fractional inhibitory concentration index measured after 24 hrs in presence of curcumin by checkerboard assay; format: functional
In short: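 FICI calculated from combination MICs; ≤0.5 taken as synergy and >0.5–4.0 as additive. Where an MIC was not reached, the dilution above the highest concentration tested was used in the calculation. Run in triplicate and reported as means.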

[2] = system: Stenotrophomonas maltophilia; assay: Antibacterial activity against Stenotrophomonas maltophilia NCTC 10258 assessed as reduction in colony formation at MIC measured after 24 hrs by time kill assay; format: functional, organism-based
In short: (§1)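 Time-kill in Mueller-Hinton 2 broth. Inoculum was a 1/1000 dilution of a 16 h overnight culture, about 10^6 CFU/mL, 10 mL per tube. Arms were each agent alone at ×1 MIC, or the combination at ×1 MIC plus ×0.5 MIC partner. Incubated at 37 °C with continuous agitation for 24 h. Samples taken at 0, 2, 4, 6 and 24 h, serially diluted and plated on IsoSensitest agar for CFU counts.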

Acinetobacter baumannii [3] = assay: Synergistic antibacterial activity against Acinetobacter baumannii NCTC 19606 assessed as fractional inhibitory concentration index measured after 24 hrs in presence of curcumin by checkerboard assay; format: functional
In short: (§2)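 FICI was derived from checkerboard MICs. Synergy was defined as FICI ≤ 0.5 and additive as FICI > 0.5−4.0. Where an MIC was not reached, the dilution above the maximum dose was used in the FICI calculation. Experiments were run in triplicate and reported as means.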

Enterococcus faecium [4] = assay: Antibacterial activity against vancomycin-resistant Enterococcus faecium OEF42 assessed as reduction in bacterial growth incubated for 24 hrs in presence of curcumin; format: functional
Pseudomonas aeruginosa [5] = assay: Antibacterial activity against Pseudomonas aeruginosa ATCC 27853 assessed as reduction in bacterial growth incubated for 24 hrs in presence of curcumin; format: functional
Staphylococcus aureus [6] = assay: Synergistic antibacterial activity against methicillin-resistant Staphylococcus aureus NCTC 12493 assessed as fractional inhibitory concentration index measured after 24 hrs in presence of curcumin by checkerboard assay; format: functional; in short: as §2
Enterococcus faecium [7] = assay: Antibacterial activity against vancomycin-resistant Enterococcus faecium OEF65 assessed as reduction in bacterial growth incubated for 24 hrs in presence of curcumin; format: functional
Acinetobacter baumannii [8] = assay: Antibacterial activity against Acinetobacter baumannii AB16 harboring OXA-23 clone 2 assessed as reduction in bacterial growth incubated for 24 hrs in presence of curcumin; format: functional
Streptococcus pyogenes [9] = assay: Antibacterial activity against Streptococcus pyogenes SPY2 assessed as reduction in bacterial growth incubated for 24 hrs in presence of curcumin; format: functional
Staphylococcus aureus [10] = assay: Antibacterial activity against methicillin-resistant Staphylococcus aureus NCTC 12493 assessed as reduction in colony formation at MIC measured up to 24 hrs by time kill assay; format: functional, organism-based; settings: time hrs <=24
In short: (§3)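 Time-kill in 10 mL Mueller-Hinton 2 broth, 37 °C with continuous agitation, 24 h. Inoculum was a 1/1000 dilution of a 16 h overnight culture, about 10^6 CFU/mL. Single agents at 1× MIC; combination at 1× MIC polymyxin B plus 0.5× MIC curcumin. Samples at 0, 2, 4, 6 and 24 h were serially diluted and plated on IsoSensitest agar for CFU/mL.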

Staphylococcus aureus [11] = assay: Synergistic antibacterial activity against vancomycin-intermediate resistant Staphylococcus aureus Mu50 assessed as fractional inhibitory concentration index measured after 24 hrs in presence of curcumin by checkerboard assay; format: functional; in short: as §2
Streptococcus pyogenes [12] = assay: Synergistic antibacterial activity against Streptococcus pyogenes SPY3 assessed as fractional inhibitory concentration index measured after 24 hrs in presence of curcumin by checkerboard assay
[13] = system: Stenotrophomonas maltophilia; assay: Antibacterial activity against Stenotrophomonas maltophilia SMB07 assessed as reduction in bacterial growth incubated for 24 hrs in presence of polymyxin B; format: functional
[14] = system: Stenotrophomonas maltophilia; assay: Bactericidal activity against Stenotrophomonas maltophilia NCTC […] assessed as log reduction in colony forming units at 0.5 fold MIC measured after 24 hrs in presence of polymyxin B at MIC by time kill assay; format: functional; in short: as §1
[15] = system: Stenotrophomonas maltophilia; assay: Bactericidal activity against Stenotrophomonas maltophilia NCTC 102586 assessed as bacterial cell death at 0.5 fold MIC measured after 4 to 6 hrs in presence of polymyxin B at MIC by time kill assay relative to control; format: functional; settings: time 4-6 hrs; in short: as §3
Acinetobacter baumannii [16] = assay: Bactericidal activity against Acinetobacter baumannii NCTC 19606 assessed as log reduction in colony forming units at 0.5 fold MIC measured after 24 hrs in presence of polymyxin B at MIC by time kill assay; format: functional; in short: as §1
Pseudomonas aeruginosa [17] = assay: Potentiation of polymyxin B-induced antibacterial activity against Pseudomonas aeruginosa ATCC 27853 assessed as fold reduction in polymyxin B MIC measured after 24 hrs in presence of polymyxin B by checkerboard assay; format: functional
Staphylococcus aureus [18] = assay: Antibacterial activity against vancomycin-intermediate resistant Staphylococcus aureus Mu50 assessed as reduction in bacterial growth incubated for 24 hrs in presence of polymyxin B; format: functional
HaCaT = assay: Cytotoxicity against human HaCaT cells at 43.4 uM measured after 4 hrs in presence of 1.5 uM polymyxin B by CyTox 96 nonradioactive assay relative to control; format: cell-based
Enterococcus faecium [19] = assay: Potentiation of polymyxin B-induced antibacterial activity against vancomycin-resistant Enterococcus faecium OEF65 assessed as fold reduction in polymyxin B MIC measured after 24 hrs in presence of polymyxin B by checkerboard assay; format: functional
Enterococcus faecium [20] = assay: Potentiation of polymyxin B-induced antibacterial activity against vancomycin-resistant Enterococcus faecium OEF42 assessed as fold reduction in polymyxin B MIC measured after 24 hrs in presence of polymyxin B by checkerboard assay; format: functional
[21] = system: Stenotrophomonas maltophilia; assay: Antibacterial activity against Stenotrophomonas maltophilia NCTC 10258 assessed as reduction in bacterial colony formation at 0.5 fold MIC measured after 24 hrs by time kill assay; format: functional, organism-based; in short: as §1
Acinetobacter baumannii [22] = assay: Antibacterial activity against Acinetobacter baumannii NCTC 19606 assessed as reduction in bacterial growth incubated for 24 hrs in presence of polymyxin B; format: functional

CC[C@H](C)CCCCC(=O)N[C@@H](CCN)C(=O)N[C@H](C(=O)N[C@@H](CCN)C(=O)N[C@H]1CCNC(=O)[C@H]([C@@H](C)O)NC(=O)[C@H](CCN)NC(=O)[C@H](CCN)NC(=O)[C@H](CC(C)C)NC(=O)[C@@H](Cc2ccccc2)NC(=O)[C@H](CCN)NC1=O)[C@@H](C)O.O=S(=O)(O)O
fractional inhibitory concentration index (FICI) [1]: 0.012
Activity [2]: inactive
fractional inhibitory concentration index (FICI) (Acinetobacter baumannii [3]): 0.068
MIC (Enterococcus faecium [4]): 3.1 µM
MIC (Pseudomonas aeruginosa [5]): 0.006 µM
fractional inhibitory concentration index (FICI) (Staphylococcus aureus [6]): 0.031
MIC (Enterococcus faecium [7]): 1.5 µM
MIC (Acinetobacter baumannii [8]): 0.012 µM
MIC (Streptococcus pyogenes [9]): 0.79 µM
Activity (Staphylococcus aureus [10]): inactive
fractional inhibitory concentration index (FICI) (Staphylococcus aureus [11]): 0.047
fractional inhibitory concentration index (FICI) (Streptococcus pyogenes [12]): 0.5

COc1cc(/C=C/C(=O)CC(=O)/C=C/c2ccc(O)c(OC)c2)ccc1O [CURCUMIN]
MIC [13]: 22 µM
Activity [14]: >3 log10CFU/ml
Activity [15]: 100%
Activity (Acinetobacter baumannii [16]): >3 log10CFU/ml
fold change (FC) (Pseudomonas aeruginosa [17]): 3
MIC (Staphylococcus aureus [18]): 43 µM
Activity (HaCaT): 22%
fold change (FC) (Enterococcus faecium [19]): 3
fold change (FC) (Enterococcus faecium [20]): 3
Activity [21]: inactive
MIC (Acinetobacter baumannii [22]): 22 µM
